In ChEMBL document CHEMBL1138790, “Second-generation lymphocyte function-associated antigen-1 inhibitors: 1H-imidazo[1,2-alpha]imidazol-2-one derivatives” (J Med Chem, 2004):

Legend:
[1] = biological target: T1, Intercellular adhesion molecule (ICAM-1), Integrin alpha-L/beta-2 (Homo sapiens, UniProt P05107+P20701); assay: Dissociation constant for human Lymphocyte function associated antigen 1 in LFA-1/ICAM-1 binding assay; format: protein-complex assay
Cell line [2] = assay: cells; format: functional, cell-based; details: Homo sapiens, Blood
[3] = biological target: T1, Intercellular adhesion molecule (ICAM-1), Integrin alpha-L/beta-2; assay: Dissociation constant against human Lymphocyte function associated antigen1 in LFA-1/ICAM-1 binding assay; format: protein-complex assay
[4] = Concentration of compound required for 50% inhibition of aggregation of JY cell lines; format: functional, cell-based; details: Homo sapiens
Mus musculus = organism: Mus musculus; assay: tissue or blood; format: functional, organism-based
[5] = biological target: T1, Intercellular adhesion molecule (ICAM-1), Integrin alpha-L/beta-2; assay: Dissociation constant for human Lymphocyte function-associated antigen-1 in LFA-1/ICAM-1 binding assay; format: protein-complex assay
Cell line [6] = assay: Concentration required for irreversible binding to human liver microsomes; format: functional
[7] = Concentration required to inhibit aggregation of JY cells; format: functional, cell-based; details: Homo sapiens
[8] = biological target: T1, Intercellular adhesion molecule (ICAM-1), Integrin alpha-L/beta-2; assay: Dissociation constant for human Lymphocyte function associated antigen1 in LFA-1/ICAM-1 binding assay
[9] = Maximum plasma concentration present after 4 hours of administration of compound of concentration 100 mg/kg; format: ADME, organism-based, Homo sapiens; set-up: dose 100 mg/kg; details: read-out: Concentration
Outline: (§1)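 Mice in the SEB-induced IL-2 production experiment were dosed orally at 30 or 100 mg/kg. Plasma drug concentration was measured 4 h after dosing and reported in ng/mL.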

[10] = Concentration required for inhibition of aggregation of JY cell line; format: functional, cell-based; details: Homo sapiens
[11] = Maximum plasma concentration present after 4 hours of administration of compound at 30 mg/kg; format: ADME, organism-based, Homo sapiens; set-up: dose 30 mg/kg; details: read-out: Concentration
[12] = Maximum plasma concentration present after 4 hours of administration of compound of at 30 mg/kg; format: ADME, organism-based, Homo sapiens; set-up: dose 30 mg/kg; details: read-out: Concentration
[13] = Maximum plasma concentration present after 4 hours of administration of compound of at 100 mg/kg; format: ADME, organism-based, Homo sapiens; set-up: dose 100 mg/kg; details: read-out: Concentration; outline: as §1

T1 sequence (P20701 whole entry): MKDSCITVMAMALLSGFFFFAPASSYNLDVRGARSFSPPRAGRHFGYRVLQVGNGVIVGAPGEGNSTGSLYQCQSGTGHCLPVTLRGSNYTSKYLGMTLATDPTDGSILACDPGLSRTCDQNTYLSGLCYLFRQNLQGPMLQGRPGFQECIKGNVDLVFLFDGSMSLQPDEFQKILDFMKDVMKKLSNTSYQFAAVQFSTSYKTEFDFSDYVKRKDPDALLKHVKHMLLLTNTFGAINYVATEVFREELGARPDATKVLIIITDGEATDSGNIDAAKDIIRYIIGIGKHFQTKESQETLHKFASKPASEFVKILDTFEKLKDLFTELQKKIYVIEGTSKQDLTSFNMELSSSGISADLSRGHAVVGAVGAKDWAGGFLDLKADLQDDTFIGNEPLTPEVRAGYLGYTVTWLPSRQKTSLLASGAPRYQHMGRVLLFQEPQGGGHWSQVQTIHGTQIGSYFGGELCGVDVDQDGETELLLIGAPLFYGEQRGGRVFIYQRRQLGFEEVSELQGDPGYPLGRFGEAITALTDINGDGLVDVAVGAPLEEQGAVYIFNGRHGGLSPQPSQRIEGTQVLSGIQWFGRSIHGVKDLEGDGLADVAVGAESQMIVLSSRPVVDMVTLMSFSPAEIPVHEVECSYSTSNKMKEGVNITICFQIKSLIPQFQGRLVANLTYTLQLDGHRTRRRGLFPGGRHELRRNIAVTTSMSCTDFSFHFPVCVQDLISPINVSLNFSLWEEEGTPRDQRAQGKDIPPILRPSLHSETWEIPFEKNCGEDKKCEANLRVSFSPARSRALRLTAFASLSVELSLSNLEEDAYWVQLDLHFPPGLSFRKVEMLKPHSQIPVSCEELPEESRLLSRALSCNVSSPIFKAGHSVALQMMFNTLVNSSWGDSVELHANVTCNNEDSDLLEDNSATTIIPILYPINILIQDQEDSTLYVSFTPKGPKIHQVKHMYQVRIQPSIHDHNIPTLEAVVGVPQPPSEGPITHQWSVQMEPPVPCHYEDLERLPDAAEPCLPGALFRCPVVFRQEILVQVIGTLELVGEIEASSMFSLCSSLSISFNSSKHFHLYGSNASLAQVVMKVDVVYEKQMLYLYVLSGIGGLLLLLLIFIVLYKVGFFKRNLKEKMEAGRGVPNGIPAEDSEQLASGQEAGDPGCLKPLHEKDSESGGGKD
T1 sequence (P05362 whole entry, further chain): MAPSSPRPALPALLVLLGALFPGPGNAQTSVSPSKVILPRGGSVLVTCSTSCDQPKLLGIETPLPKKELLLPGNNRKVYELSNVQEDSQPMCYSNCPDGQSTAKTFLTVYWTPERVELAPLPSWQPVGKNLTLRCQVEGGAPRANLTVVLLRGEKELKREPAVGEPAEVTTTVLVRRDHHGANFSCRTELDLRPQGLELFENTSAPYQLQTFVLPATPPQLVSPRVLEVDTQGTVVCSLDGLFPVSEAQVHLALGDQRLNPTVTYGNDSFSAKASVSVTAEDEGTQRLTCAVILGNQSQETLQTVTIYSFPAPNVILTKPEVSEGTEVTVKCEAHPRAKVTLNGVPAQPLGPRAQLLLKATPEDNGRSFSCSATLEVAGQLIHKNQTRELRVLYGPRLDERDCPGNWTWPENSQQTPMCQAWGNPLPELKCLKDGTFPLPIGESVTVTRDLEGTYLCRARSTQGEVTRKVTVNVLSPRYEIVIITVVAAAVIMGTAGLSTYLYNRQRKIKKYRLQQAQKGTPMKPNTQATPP
T1 sequence (P05107 whole entry): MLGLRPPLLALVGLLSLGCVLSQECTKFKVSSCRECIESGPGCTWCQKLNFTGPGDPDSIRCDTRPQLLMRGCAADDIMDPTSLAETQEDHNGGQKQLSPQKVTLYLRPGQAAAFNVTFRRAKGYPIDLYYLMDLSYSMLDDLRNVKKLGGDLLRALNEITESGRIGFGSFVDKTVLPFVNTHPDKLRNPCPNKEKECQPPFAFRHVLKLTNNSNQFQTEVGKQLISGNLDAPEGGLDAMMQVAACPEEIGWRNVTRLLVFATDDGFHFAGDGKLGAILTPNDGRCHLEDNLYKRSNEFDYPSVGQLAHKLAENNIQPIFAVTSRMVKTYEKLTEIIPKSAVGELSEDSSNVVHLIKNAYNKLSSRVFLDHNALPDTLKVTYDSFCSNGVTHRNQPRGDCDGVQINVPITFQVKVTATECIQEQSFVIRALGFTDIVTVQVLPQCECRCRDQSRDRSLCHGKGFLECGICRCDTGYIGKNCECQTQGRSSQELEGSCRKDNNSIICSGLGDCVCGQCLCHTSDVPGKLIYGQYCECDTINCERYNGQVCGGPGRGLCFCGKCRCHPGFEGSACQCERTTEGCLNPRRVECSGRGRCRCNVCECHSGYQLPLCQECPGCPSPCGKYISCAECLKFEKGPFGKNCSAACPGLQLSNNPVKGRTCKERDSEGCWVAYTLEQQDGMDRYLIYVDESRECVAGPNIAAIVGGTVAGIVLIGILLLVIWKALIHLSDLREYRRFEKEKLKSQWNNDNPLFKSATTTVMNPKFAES

Compound `C[C@@]1(Cc2ccc(Br)cc2)C(=O)N(c2cc(Cl)cc(Cl)c2)c2ncc(S(=O)(=O)N3CCC(=O)CC3)n21` has a Kd [1] of 10 nM, an IC50 (Cell line [2]) of 5500 nM and a Kd [3] of 300 nM. It also gave an IC50 [4] of 250 nM and an IC50 (Mus musculus) of 5500 nM.

`CC1(Cc2ccc(Br)cc2)C(=O)N(c2cc(Cl)cc(Cl)c2)c2ncc(Br)n21` (centres undefined) gave a Kd [1] of 180 nM.

Compound `C[C@@]1(Cc2ccc(Br)cc2)C(=O)N(c2cc(Cl)cc(Cl)c2)c2ncc(S(=O)(=O)N3CCCCC3)n21` has a Kd [1] of 50 nM.

Work on `C[C@@]1(Cc2ccc(Br)cc2)C(=O)N(c2cc(Cl)cc(Cl)c2)c2ncc(S(=O)(=O)N3CCC(O)CC3)n21` yielded a Kd [1] of 8 nM, an IC50 (Cell line [2]) of 4600 nM and a Kd [3] of 40 nM. The Kd [5] was 9 nM, the IC50 [4] was 30 nM and the IC50 (Mus musculus) was 4600 nM.

Compound `CN1C(=O)N(c2cc(Cl)cc(Cl)c2)C(=O)[C@@]1(C)Cc1ccc(Br)cc1` has an Activity (Cell line [6]) of 141 pM/min/mg and an IC50 [7] of 240 nM.

In the case of `CC1(Cc2ccc(Br)cc2)C(=O)N(c2cc(Cl)cc(Cl)c2)c2nc(S(C)(=O)=O)cn21` (centres undefined), the Kd [1] is reported as 920 nM.

In the case of `C[C@@]1(Cc2ccc(Br)cc2)C(=O)N(c2cc(Cl)cc(Cl)c2)c2ncc(S(=O)(=O)CCCCO)n21`, the Kd [1] is reported as 10 nM.

Work on `CC1(Cc2ccc(Br)cc2)C(=O)N(c2cc(Cl)cc(Cl)c2)c2ncc(S(C)(=O)=O)n21` (centres undefined) yielded a Kd [1] of 70 nM.

With `C[C@]1(Cc2ccc(Br)cc2)C(=O)N(c2cc(Cl)cc(Cl)c2)c2nccn21` the Kd [1] was > 7000 nM.

`C[C@@]1(Cc2ccc(Br)cc2)C(=O)N(c2cc(Cl)cc(Cl)c2)c2ncc(S(=O)(=O)CCCO)n21` showed a Kd [1] of 10 nM, an IC50 (Cell line [2]) of 10400 nM and a Kd [3] of 100 nM. The IC50 [4] was 90 nM and the Kd [8] was 10 nM.

Compound `COc1cnc2n1C(C)(Cc1ccc(Br)cc1)C(=O)N2c1cc(Cl)cc(Cl)c1` (centres undefined) has a Kd [1] of 360 nM.

In the case of `CC1(Cc2ccc(Br)cc2)C(=O)N(c2cc(Cl)cc(Cl)c2)c2nc(I)cn21` (centres undefined), the Kd [1] is reported as > 20000 nM.

`Cc1cnc2n1C(C)(Cc1ccc(Br)cc1)C(=O)N2c1cc(Cl)cc(Cl)c1` (centres undefined) gave a Kd [1] of 340 nM.

`CNCCCS(=O)(=O)c1cnc2n1[C@](C)(Cc1ccc(Br)cc1)C(=O)N2c1cc(Cl)cc(Cl)c1` gave a Kd [1] of 150 nM.

For `C[C@@]1(Cc2ccc(Br)cc2)C(=O)N(c2cc(Cl)cc(Cl)c2)c2ncc(S(=O)(=O)CCCN)n21`, the Kd [1] was 170 nM.

In the case of `COCCCS(=O)(=O)c1cnc2n1[C@](C)(Cc1ccc(Br)cc1)C(=O)N2c1cc(Cl)cc(Cl)c1`, the Kd [1] is reported as 20 nM.

In the case of `CC(=O)OCCCCS(=O)(=O)c1cnc2n1[C@](C)(Cc1ccc(Br)cc1)C(=O)N2c1cc(Cl)cc(Cl)c1`, the Kd [1] is reported as 30 nM.

`CC1(Cc2ccc(Br)cc2)C(=O)N(c2cc(Cl)cc(Cl)c2)c2nccn21` (racemic) showed a Kd [1] of 380 nM.

With `CC(=O)NCCCS(=O)(=O)c1cnc2n1[C@](C)(Cc1ccc(Br)cc1)C(=O)N2c1cc(Cl)cc(Cl)c1` the Kd [1] was 30 nM, the IC50 (Cell line [2]) was 9500 nM and the Kd [3] was 70 nM. It also gave an IC50 [4] of 350 nM and an IC50 (Mus musculus) of 9500 nM.

`C[C@@]1(Cc2ccc(Br)cc2)C(=O)N(c2cc(Cl)cc(Cl)c2)c2ncc(S(=O)(=O)N3CCOCC3)n21` gave a Kd [1] of 20 nM.

Work on `C[C@@]1(Cc2ccc(Br)cc2)C(=O)N(c2cc(Cl)cc(Cl)c2)c2ncc(S(=O)(=O)N3CCNCC3)n21` yielded a Kd [1] of 50 nM, an IC50 (Cell line [2]) of 27800 nM and a Kd [3] of 400 nM. For the same compound, the IC50 [4] was 380 nM and the IC50 (Mus musculus) was 27800 nM.

Work on `CC1(Cc2ccc(Br)cc2)C(=O)N(c2cc(Cl)cc(Cl)c2)c2nc(Br)cn21` (centres undefined) yielded a Kd [1] of 630 nM.

For `CC1(Cc2ccc(Br)cc2)C(=O)N(c2cc(Cl)cc(Cl)c2)c2ncc(C#N)n21` (centres undefined), the Kd [1] was 190 nM.

`CC1(Cc2ccc(Br)cc2)C(=O)N(c2cc(Cl)cc(Cl)c2)c2nc(C#N)cn21` (centres undefined) showed a Kd [1] of 280 nM.

For `CC(=O)OCCCS(=O)(=O)c1cnc2n1[C@](C)(Cc1ccc(Br)cc1)C(=O)N2c1cc(Cl)cc(Cl)c1`, the Kd [1] was 10 nM, the IC50 (Cell line [2]) was 7000 nM and the Kd [3] was 40 nM. It also gave an IC50 [4] of 370 nM.

`CC1(Cc2ccc(Br)cc2)C(=O)N(c2cc(Cl)cc(Cl)c2)c2ncc(I)n21` (centres undefined) showed a Kd [1] of 410 nM.

With `C[C@@]1(Cc2ccc(Br)cc2)C(=O)N(c2cc(Cl)cc(Cl)c2)c2ncc(S(C)(=O)=O)n21` the Kd [1] was 50 nM, the Cmax [9] was 14400 ng/mL and the IC50 [10] was 260 nM. For the same compound, the Cmax [11] was 2800 ng/mL.

In the case of `C[C@@]1(Cc2ccc(Br)cc2)C(=O)N(c2cc(Cl)cc(Cl)c2)c2ncc(S(=O)(=O)N3CCCC(O)C3)n21` (some centres undefined), the Kd [1] is reported as 70 nM.

With `C[C@@]1(Cc2ccc(Br)cc2)C(=O)N(c2cc(Cl)cc(Cl)c2)c2nccn21` the Kd [1] was 10 nM, the IC50 [10] was 1200 nM and the Activity (Cell line [6]) was 114 pM/min/ml. The Cmax [12] was 25 ng/mL and the Cmax [13] was 155 ng/mL.

`C[C@@]1(Cc2ccc(Br)cc2)C(=O)N(c2cc(Cl)cc(Cl)c2)c2ncc(S(=O)(=O)CCO)n21` gave a Kd [1] of 40 nM.

For `CC1(Cc2ccc(Br)cc2)C(=O)N(c2cc(Cl)cc(Cl)c2)c2nnnn21` (centres undefined), the Kd [1] was 110 nM.

Compound `CC1(Cc2ccc(Br)cc2)C(=O)N(c2cc(Cl)cc(Cl)c2)c2nncn21` (centres undefined) has a Kd [1] of 40 nM.
